These results are taken from ChEMBL document CHEMBL4024770, “Augmentation of Anticancer Drug Efficacy in Murine Hepatocellular Carcinoma Cells by a Peripherally Acting Competitive N-Methyl-d-aspartate (NMDA) Receptor Antagonist” (J Med Chem, 2017).

In assay [1] the target is Glutamate receptor ionotropic, kainate 2 (Rattus norvegicus, UniProt P42260). The assay is described as follows: Displacement of [3H]-KA from recombinant homomeric rat GluK2 (V,C,R)a receptor expressed in baculovirus infected Sf9 insect cell membranes by scintillation counting method. (In general: Loss of bound radioactivity is the signal in a displacement assay; it reports binding, not function.)
Sequence of Glutamate receptor ionotropic, kainate 2 (P42260 whole entry): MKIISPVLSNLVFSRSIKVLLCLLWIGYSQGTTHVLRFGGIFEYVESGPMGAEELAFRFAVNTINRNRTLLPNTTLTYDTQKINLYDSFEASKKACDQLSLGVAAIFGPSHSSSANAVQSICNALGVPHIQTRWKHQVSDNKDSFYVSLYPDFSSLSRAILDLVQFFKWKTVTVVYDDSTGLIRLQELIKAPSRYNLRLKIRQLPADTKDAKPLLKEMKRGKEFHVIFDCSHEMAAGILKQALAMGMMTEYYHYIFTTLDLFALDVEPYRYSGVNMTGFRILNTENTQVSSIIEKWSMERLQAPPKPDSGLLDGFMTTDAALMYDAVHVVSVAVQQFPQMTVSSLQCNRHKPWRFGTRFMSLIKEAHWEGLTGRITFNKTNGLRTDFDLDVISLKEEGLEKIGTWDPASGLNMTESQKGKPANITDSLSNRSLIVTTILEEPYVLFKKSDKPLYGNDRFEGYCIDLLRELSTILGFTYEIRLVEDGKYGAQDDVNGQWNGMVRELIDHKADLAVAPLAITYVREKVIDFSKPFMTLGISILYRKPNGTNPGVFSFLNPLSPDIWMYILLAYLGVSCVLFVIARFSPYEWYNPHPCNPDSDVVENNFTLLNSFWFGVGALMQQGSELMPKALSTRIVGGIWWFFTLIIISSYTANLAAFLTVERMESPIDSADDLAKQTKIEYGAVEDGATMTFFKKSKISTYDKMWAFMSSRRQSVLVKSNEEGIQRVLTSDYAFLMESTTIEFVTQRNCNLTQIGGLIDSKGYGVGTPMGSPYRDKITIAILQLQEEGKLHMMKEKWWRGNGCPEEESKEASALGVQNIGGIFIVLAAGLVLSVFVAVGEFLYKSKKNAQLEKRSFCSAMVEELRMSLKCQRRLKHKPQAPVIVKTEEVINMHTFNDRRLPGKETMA

Assay [2] has as its target Glutamate receptor ionotropic, kainate 1 (Rattus norvegicus, UniProt P22756). The assay can be described thus: Displacement of [3H]-SYM2081 from recombinant homomeric rat GluK1 (Q)1b receptor expressed in baculovirus infected Sf9 insect cell membranes by scintillation counting method.
The nature of assay [3]: Displacement of [3H]-KA from KA receptor in Sprague-Dawley rat brain synaptosomes after 60 mins by scintillation counting method. The assay is classed as subcellular.
Assay [4] can be described thus: Displacement of [3H]-CGP-39653 from NMDA receptor in Sprague-Dawley rat brain synaptosomes after 60 mins by scintillation counting method. The assay is classed as subcellular.
In assay [5] the target is Glutamate receptor ionotropic, kainate 3 (Rattus norvegicus, UniProt P42264). The assay can be described thus: Displacement of [3H]-KA from recombinant homomeric rat GluK3a receptor expressed in baculovirus infected Sf9 insect cell membranes by scintillation counting method.
Sequence of Glutamate receptor ionotropic, kainate 3 (P42264 whole entry): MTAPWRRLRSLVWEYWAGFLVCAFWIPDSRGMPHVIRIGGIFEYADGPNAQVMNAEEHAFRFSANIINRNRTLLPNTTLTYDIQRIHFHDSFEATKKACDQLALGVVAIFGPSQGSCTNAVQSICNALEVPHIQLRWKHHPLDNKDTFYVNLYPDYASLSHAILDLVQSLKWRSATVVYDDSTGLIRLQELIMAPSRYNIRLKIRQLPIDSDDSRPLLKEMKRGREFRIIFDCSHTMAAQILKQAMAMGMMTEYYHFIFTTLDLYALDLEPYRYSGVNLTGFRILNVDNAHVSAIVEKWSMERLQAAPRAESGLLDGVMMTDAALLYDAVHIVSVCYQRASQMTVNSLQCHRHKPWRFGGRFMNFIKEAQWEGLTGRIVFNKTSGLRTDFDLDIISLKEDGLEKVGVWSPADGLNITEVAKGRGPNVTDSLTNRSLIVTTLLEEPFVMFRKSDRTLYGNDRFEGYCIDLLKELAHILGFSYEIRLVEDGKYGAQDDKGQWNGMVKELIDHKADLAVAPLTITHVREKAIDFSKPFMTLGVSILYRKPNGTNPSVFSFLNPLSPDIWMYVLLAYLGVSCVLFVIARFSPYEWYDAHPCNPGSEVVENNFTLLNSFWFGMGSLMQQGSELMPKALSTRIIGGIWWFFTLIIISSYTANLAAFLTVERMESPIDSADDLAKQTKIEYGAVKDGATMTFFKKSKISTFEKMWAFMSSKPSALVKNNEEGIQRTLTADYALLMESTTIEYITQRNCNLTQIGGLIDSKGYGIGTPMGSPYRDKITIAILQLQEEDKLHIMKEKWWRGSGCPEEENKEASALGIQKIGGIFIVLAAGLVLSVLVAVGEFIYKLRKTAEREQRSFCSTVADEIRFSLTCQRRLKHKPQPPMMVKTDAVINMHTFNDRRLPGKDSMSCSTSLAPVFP
Assay [6] can be described thus: Displacement of [3H]-AMPA from AMPA receptor in Sprague-Dawley rat brain synaptosomes after 30 mins by scintillation counting method. The assay is classed as subcellular.
Assay [7] is filed under the species Mus musculus. The assay can be described thus: Antagonist activity at NMDA receptor in Nras driven p53 deficient mouse HCC cell membranes assessed as inhibition of NMDA-induced intracellular Ca2+ transients at 20 uM […] by fluo-4AM dye-based fluorescence assay. The method in brief: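 Intact murine HCC cells loaded with 5 μM Fluo-4-AM for 45 min, then washed out for 20 min in BSS (mM: 2.5 KCl, 152 NaCl, 10 glucose, 2 CaCl₂, 10 HEPES, pH 7.4). 150 μM NMDA applied for 15 s by fast perfusion, alone or together with antagonist. Fluorescence imaged with 495 nm excitation on a CCD camera. Read-out is the percentage of cells showing induced Ca²⁺ transients; n=5.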

The target of assay [8] is Glutamate NMDA receptor; Grin1/Grin2a (Rattus norvegicus, UniProt P35439+Q00959). The assay is described as follows: Antagonist activity at recombinant rat GluN1a/GluN2A expressed in Xenopus laevis oocytes assessed as inhibition of glycine/glutamate-mediated current responses by two-electrode voltage clamp method. The assay is classed as cell-based. In a few lines:
(§1)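 Xenopus oocytes were injected with rat GluN1 and GluN2A–D cRNA (1:2) and recorded 2–6 days later by TEVC at room temperature, −40 mV, in Ba2+-containing recording solution, pH 7.4. Currents were evoked by 100 μM glycine plus glutamate at 2–3× EC50: 10 μM for GluN2A, 3 μM for GluN2B and GluN2C, 1 μM for GluN2D. IC50 from Hill fits per oocyte; Ki estimated.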
In general terms: Two-electrode voltage clamp is typically applied to oocytes expressing channels or transporters.

In assay [9] the target is Glutamate NMDA receptor; Grin1/Grin2b (Rattus norvegicus, UniProt P35439+Q00960). The assay is described as follows: Antagonist activity at recombinant rat GluN1a/GluN2B expressed in Xenopus laevis oocytes assessed as inhibition of glycine/glutamate-mediated current responses by two-electrode voltage clamp method. The assay is classed as cell-based. The method in brief:
as §1

The species named for assay [10] is Mus musculus. The assay can be described thus: Antagonist activity at NMDA receptor in Nras driven p53 deficient mouse HCC cell membranes assessed as potentiation of 10 uM sorafenib-mediated antiproliferative activity by measuring cell viability at 100 uM after 72 hrs by resazurin assay (reference value: […] +/- […]%). On the technique in general: Alamar Blue is a resazurin reagent that responds to reducing activity.

The species entered for assay [11] is Mus musculus. The assay can be described thus: Antagonist activity at NMDA receptor in Nras driven p53 deficient mouse HCC cell membranes assessed as potentiation of 5 uM sorafenib-mediated antiproliferative activity by measuring cell viability at 100 uM after 72 hrs by resazurin assay (reference value: […] +/- […]%).
For assay [12], the species on record is Mus musculus. The assay is described as follows: Antagonist activity at NMDA receptor in Nras driven p53 deficient mouse HCC cell membranes assessed as LPS-stimulated PGE2 levels at 10 uM after 24 hrs by LC-MS/MS method (reference value: 162 +/- 7%). Also noted: scale not given: the % may be the effect or the level left. The method in brief:
(§2)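 Mouse Nras-driven p53−/− HCC cells in DMEM with 2 mM L-glutamine, 10% heat-inactivated FBS and penicillin/streptomycin. Cells incubated 24 h with or without antagonist, either without LPS or with 2.5 μg/mL LPS in the growth medium. Cells washed three times with ice-cold HBSS and lysed in acetonitrile on ice. PGE₂ in lysates measured by LC-MS/MS (LLOQ 1 nM) and expressed as % of control; n=3.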

Assay [13] has as its target Ionotropic glutamate receptor NMDA 1/2D (Rattus norvegicus, UniProt P35439+Q62645). The assay can be described thus: Antagonist activity at recombinant rat GluN1a/GluN2D expressed in Xenopus laevis oocytes assessed as inhibition of glycine/glutamate-mediated current responses by two-electrode voltage clamp method. The assay is classed as cell-based. In a few lines:
as §1

The species named for assay [14] is Mus musculus. The assay is described as follows: Antagonist activity at NMDA receptor in Nras driven p53 deficient mouse HCC cell membranes assessed as PGE2 levels at 10 uM after 24 hrs by LC-MS/MS method relative to control. Also noted: scale not given: the % may be the effect or the level left. The method in brief:
as §2

The species named for assay [15] is Mus musculus. The assay can be described thus: Antagonist activity at NMDA receptor in Nras driven p53 deficient mouse HCC cell membranes assessed as potentiation of 1 uM sorafenib-mediated antiproliferative activity by measuring cell viability at 100 uM after 72 hrs by resazurin assay (reference value: […] +/- […]%).
The nature of assay [16]: Antiproliferative activity against Nras driven p53 deficient mouse HCC cells assessed as cell viability at 100 uM after 72 hrs by resazurin assay relative to control. The assay is classed as functional. As to conditions: read-out: Activity.
Assay [17] concerns the target Glutamate NMDA receptor; Grin1/Grin2c (Rattus norvegicus, UniProt P35439+Q00961). The assay can be described thus: Antagonist activity at recombinant rat GluN1a/GluN2C expressed in Xenopus laevis oocytes assessed as inhibition of glycine/glutamate-mediated current responses by two-electrode voltage clamp method. The assay is classed as cell-based. In a few lines: as §1

The species entered for assay [18] is Mus musculus. The assay is described as follows: Antagonist activity at NMDA receptor in Nras driven p53 deficient mouse HCC cell membranes assessed as potentiation of 2.5 uM sorafenib-mediated antiproliferative activity by measuring cell viability at 100 uM after 72 hrs by resazurin assay (reference value: […] +/- […]%).

What is called Ki is the equilibrium dissociation constant of an inhibitor or competing ligand from its target. The IC50 is the midpoint of a concentration-inhibition curve. In general, pIC50 refers to the negative decadic logarithm of the IC50, by convention in mol/L. In general, pKi refers to the negative decadic logarithm of the Ki, by convention in mol/L.

Each structure is given as a SMILES string. The source made the active and inactive calls. The calls are words filed in the database; no cut-off is given here. A value given as a limit tells only on which side of the number the result lay.

Sequence of Glutamate receptor ionotropic, kainate 1 (P22756 whole entry): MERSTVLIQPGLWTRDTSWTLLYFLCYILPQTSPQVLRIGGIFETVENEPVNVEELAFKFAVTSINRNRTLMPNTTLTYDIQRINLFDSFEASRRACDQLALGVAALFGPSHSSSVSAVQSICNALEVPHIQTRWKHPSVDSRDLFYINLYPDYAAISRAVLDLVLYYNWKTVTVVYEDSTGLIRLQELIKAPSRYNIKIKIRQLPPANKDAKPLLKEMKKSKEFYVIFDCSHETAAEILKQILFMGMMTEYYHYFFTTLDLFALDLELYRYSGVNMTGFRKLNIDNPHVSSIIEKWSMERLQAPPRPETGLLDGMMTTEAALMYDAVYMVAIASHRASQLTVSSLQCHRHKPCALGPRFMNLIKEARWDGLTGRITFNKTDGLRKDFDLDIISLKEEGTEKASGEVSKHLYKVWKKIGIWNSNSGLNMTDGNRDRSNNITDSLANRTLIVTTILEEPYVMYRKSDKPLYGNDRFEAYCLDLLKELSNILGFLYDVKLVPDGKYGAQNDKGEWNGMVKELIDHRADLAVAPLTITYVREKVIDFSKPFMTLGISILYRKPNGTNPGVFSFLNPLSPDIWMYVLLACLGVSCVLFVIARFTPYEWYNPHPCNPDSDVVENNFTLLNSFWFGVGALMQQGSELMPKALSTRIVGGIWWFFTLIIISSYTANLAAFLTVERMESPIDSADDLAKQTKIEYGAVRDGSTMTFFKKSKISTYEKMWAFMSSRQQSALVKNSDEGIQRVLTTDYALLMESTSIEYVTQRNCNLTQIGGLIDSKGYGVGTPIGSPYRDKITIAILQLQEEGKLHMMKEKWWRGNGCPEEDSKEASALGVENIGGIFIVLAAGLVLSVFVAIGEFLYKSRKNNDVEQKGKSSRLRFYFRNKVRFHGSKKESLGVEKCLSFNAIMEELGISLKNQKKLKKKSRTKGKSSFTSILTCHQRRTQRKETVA
Sequence of Ionotropic glutamate receptor NMDA 1/2D (Q62645 whole entry, other chains not shown): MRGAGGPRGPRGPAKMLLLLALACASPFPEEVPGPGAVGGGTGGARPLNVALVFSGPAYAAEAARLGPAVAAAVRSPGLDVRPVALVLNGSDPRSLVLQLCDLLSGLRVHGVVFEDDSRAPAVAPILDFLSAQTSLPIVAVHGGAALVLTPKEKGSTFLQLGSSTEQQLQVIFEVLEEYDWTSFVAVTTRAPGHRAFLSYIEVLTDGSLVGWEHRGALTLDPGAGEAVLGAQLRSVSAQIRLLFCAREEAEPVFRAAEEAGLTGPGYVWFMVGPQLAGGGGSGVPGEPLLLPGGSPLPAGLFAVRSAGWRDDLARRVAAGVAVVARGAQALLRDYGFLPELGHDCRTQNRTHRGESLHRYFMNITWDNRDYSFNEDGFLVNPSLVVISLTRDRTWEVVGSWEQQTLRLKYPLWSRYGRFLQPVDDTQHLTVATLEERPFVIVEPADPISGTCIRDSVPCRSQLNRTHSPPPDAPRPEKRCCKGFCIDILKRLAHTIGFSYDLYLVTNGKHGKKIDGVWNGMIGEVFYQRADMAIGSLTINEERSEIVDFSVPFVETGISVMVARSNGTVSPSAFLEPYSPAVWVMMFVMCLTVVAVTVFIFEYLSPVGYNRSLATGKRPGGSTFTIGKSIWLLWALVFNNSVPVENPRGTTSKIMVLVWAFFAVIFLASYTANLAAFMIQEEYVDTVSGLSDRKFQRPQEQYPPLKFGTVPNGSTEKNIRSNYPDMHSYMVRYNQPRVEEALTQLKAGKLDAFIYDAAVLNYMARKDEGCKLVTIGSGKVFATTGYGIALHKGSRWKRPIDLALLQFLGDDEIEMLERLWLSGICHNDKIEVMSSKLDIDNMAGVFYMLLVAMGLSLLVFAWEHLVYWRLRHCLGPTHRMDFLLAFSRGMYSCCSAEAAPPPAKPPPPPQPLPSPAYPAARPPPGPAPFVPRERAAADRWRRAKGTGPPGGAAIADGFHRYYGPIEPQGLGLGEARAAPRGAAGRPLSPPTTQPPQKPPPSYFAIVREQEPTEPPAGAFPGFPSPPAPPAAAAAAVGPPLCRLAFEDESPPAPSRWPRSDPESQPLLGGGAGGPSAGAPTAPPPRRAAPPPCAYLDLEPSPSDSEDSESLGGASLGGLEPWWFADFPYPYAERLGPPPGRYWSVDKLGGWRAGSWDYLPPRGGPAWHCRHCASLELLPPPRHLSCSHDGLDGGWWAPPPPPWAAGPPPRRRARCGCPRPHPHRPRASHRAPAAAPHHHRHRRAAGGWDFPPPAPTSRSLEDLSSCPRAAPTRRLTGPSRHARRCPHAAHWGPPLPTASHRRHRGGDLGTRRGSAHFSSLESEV

As for `NC(=O)c1cccc([C@H]2CCN[C@@H]2C(=O)O)c1`, the Ki in [1], in assay [2], in assay [4] and in assay [5] was > 100 µM throughout. For the same molecule, the IC50 in assay [3] and in assay [6] was > 100 µM throughout.

Turning to `Cc1ccc([C@H]2CCN[C@@H]2C(=O)O)cc1C(=O)O`, the Ki in assay [1], in assay [2] and in [5] was > 100 µM each time. Also, the IC50 in assay [3] and in [6] was > 100 µM each time.

In the case of `O=C(O)[C@H]1NCC[C@@H]1c1cccc(Cl)c1`, the Ki in assay [1], in [2], in assay [4] and in assay [5] was > 100 µM throughout. Besides, the half-maximal inhibitory concentration (IC50) in assay [3] and in assay [6] was > 100 µM each time.

As to `N[C@H](CCCP(=O)(O)O)C(=O)O`, the inhibition entry in the assay listed under Mus musculus [7] is “Active”. For the same molecule, the Ki in [8] was determined as 0.39 µM; in assay [9], 2.8 µM; in assay [13], 21 µM; in assay [17], 5.9 µM. Besides, the Activity in the assay filed under Mus musculus [10] is 16%; in the assay listed under Mus musculus [11], 44%; in the assay listed under Mus musculus [12] it was 110%; in the assay filed under Mus musculus [14], 58%; in the assay filed under Mus musculus [15], 70%; in the assay filed under Mus musculus [18], 63%. The viability at 100 µM in assay [16] worked out at 79%.

Take `Cl.O=C(O)c1cc([C@H]2CCN[C@@H]2C(=O)O)ccc1F`: the Ki in assay [1] is > 100 µM; in [2] it was 12 µM; in assay [4] it was 4.6 µM; in [5] it was 11 µM. For the same molecule, the figures for the IC50 in [3] and in assay [6] were 59 µM and > 100 µM, respectively. This molecule had a pIC50 in assay [3] of 4.23. The molecule further came in with a pKi in assay [4] of 5.34.

Regarding `N#Cc1cccc([C@H]2CCN[C@@H]2C(=O)O)c1`, the Ki in assay [1] is > 1000 µM; in [2] it was > 1000 µM; in [4] it was > 100 µM; in assay [5], > 1000 µM. The IC50 in assay [3] and in [6] was > 100 µM in each case.

With `O=C(O)[C@H]1NCC[C@@H]1c1cccc(C(F)(F)F)c1`, the Ki in assay [1], in [2], in assay [4] and in assay [5] was > 100 µM throughout. Besides, the IC50 in assay [3] and in assay [6] was > 100 µM each time.

Take `O=C(O)c1cc([C@H]2CCN[C@@H]2C(=O)O)ccc1Br`: the Ki in [1], in assay [2] and in [5] was > 100 µM throughout. Besides, the IC50 in assay [3] and in assay [6] was > 100 µM in each case.

For the molecule `O=C(O)[C@H]1NCC[C@@H]1c1ccc(O)c(O)c1`, in assay [3], the IC50 is > 100 µM. Besides, in assay [4], the affinity, expressed as Ki, was 35 µM and the pKi was determined as 4.46. Besides, in assay [6], the IC50 was > 100 µM.

As to `O=C(O)[C@H]1NCC[C@@H]1c1cccc(B(O)O)c1`, the Ki in assay [1] is > 1000 µM; in assay [2] it was > 1000 µM; in [4], > 100 µM; in assay [5] it was > 100 µM. The IC50 in assay [3] and in [6] was > 100 µM throughout.

Regarding `Nc1cccc([C@H]2CCN[C@@H]2C(=O)O)c1`, the IC50 in assay [3] and in assay [6] was > 100 µM throughout. Moreover, the Ki in [4] is > 100 µM.
